Screens from PubChem BioAssay.
Most compounds without a hit are left out; they make up all but 1.4% or so of the library.
Thrombin inh = inhibitors of human thrombin | P00734 | alpha-thrombin, Boc-VPR-AMC fluorogenic substrate cleavage | inhibition, % at 5 µM | 220,000 compounds, 0.26% hits;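 active = inhibition at or above 40%; inactive = inhibition below 40%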;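 note: 0% = enzyme with no compound and 100% = wells without enzyme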
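Test system: human alpha-thrombin; medium: pH 7.5 Tris-saline with Tween 20; times: reaction at room temperature; signal: AMC fluorescence at 355 nm excitation and 460 nm emission; also added: Boc-VPR-AMC substrate, 15 µM final; dosing: one concentration per compound, 5 µM, with 0.2% DMSO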
Fh CTSL1 inh = blocks F. hepatica cathepsin L1 in PFM18AAP counter-screen; 300,000 compounds, 0.49% hits; inhibition, % at 5.96 µM; recombinant F. hepatica cathepsin L1, Z-Leu-Arg-MCA fluorescence;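 active = inhibition above the mean of all tested compounds plus 3 SD, set per screening campaign, cut at about 17% in these data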;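 note: 0% = plate median of test compound wells and 100% = 1 µM Z-Phe-Ala-diazomethylketone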
Rce1 inhib = yeast Ras-converting enzyme inhibition. Q03530. yeast membranes, quenched prenylated peptide cleavage fluorescence. calls only. 290,000 compounds, 0.27% hits. AID 2563;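 active = fall in fluorescence gain of 50% or more versus controls, with final raw signal at or below 3038400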;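 note: plate controls were neutral control wells for no effect and wells lacking membranes for full effect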
FXIa inh = inhibitors of human coagulation factor XIa. AID 798. purified FXIa, Boc-Glu-Ala-Arg-AMC fluorogenic substrate. P03951. 220,000 compounds, 0.14% hits. inhibition, % at 5 µM;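 active = inhibition of at least 40%; inactive = inhibition below 40%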;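 note: fluorescence of freed AMC excited at 355 nm; 0% = enzyme without compound and 100% = no enzyme blank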
KLK5 inh = inhibitors of human kallikrein 5 | recombinant hK5, fluorogenic AMC substrate cleavage | Q9Y337 | AID 873 | inhibition, % at 5 µM | 210,000 compounds, 0.59% hits;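 active = inhibition of 40% or more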;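 note: 0% = enzyme controls without compound and 100% = no-enzyme blanks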
FXIIa inh 1536 = factor XIIa (human) inhibition; P00748; purified FXIIa, Boc-QGR-AMC fluorogenic substrate, 2 h; inhibition, % at 5 µM; 220,000 compounds, 0.3% hits; AID 800; in the data active = inhibition above about 40%;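 note: 0% = enzyme with no compound and 100% = blank without enzyme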
Target sequence (P00748 20-372 limits assumed): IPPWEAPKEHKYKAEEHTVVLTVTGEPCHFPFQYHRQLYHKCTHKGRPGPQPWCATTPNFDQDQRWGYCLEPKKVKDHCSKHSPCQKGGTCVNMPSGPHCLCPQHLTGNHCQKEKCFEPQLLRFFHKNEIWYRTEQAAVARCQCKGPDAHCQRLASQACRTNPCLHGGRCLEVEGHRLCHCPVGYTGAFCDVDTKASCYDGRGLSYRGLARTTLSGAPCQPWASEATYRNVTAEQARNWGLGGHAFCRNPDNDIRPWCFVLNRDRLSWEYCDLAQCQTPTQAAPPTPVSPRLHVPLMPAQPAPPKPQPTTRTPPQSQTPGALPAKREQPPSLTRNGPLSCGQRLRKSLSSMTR
Target sequence (P00748 373-615 limits assumed): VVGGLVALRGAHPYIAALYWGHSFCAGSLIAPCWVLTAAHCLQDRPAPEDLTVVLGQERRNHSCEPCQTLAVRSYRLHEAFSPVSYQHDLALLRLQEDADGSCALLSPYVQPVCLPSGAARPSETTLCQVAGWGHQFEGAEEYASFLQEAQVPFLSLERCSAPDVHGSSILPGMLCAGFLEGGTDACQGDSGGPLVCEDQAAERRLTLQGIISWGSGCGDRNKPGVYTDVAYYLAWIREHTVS
The depositor's hits bear a star; i = inactive; u = inconclusive; x = not tested or not shown; + = active, no number.

SMILES	Thrombin inh	Fh CTSL1 inh	Rce1 inhib	FXIa inh	KLK5 inh	FXIIa inh 1536
O=C1OC(Nc2ccccn2)c2ccccc21 (stereo unspecified)	4	-3	i	4	3	18
O=C(COC(=O)c1ccc2c(c1[N+](=O)[O-])C(=O)c1ccccc1C2=O)NC1CC1	6	21*	i	-1	-4	12
CCOC(=O)C1CCN(C(=O)C2(NC(=O)Nc3ccccc3C)CCCCC2)CC1	x	-2	i	x	x	x
CCN(C(=O)c1cccnc1SC)C12CC3CC(CC(C3)C1)C2	x	0	i	x	x	x
NC(=O)CSc1nc2scc(-c3ccco3)c2c(=O)n1-c1ccccc1	-11	28*	i	0	-8	13
Oc1cccc(/C=N/N(Cc2ccccc2)c2ccccc2)c1	-8	9	x	-3	-5	x
O=C(COC(=O)c1cccc2c1C(=O)c1ccccc1C2=O)NC1CCCCC1	-4	11	i	1	-6	-4
CCOC(=O)CN(C(=O)CNC(=O)c1ccco1)C(C(=O)NC1CCCCC1)c1cccnc1 (stereo unspecified)	x	1	x	x	x	x
O=C(COC(=O)C1CC(O)CN1S(=O)(=O)c1ccc(Cl)cc1)c1cccc(Cl)c1 (stereo unspecified)	-1	-1	i	3	-12	11
CCc1nnc(NC(=O)CCC(=O)N2CCCC2)s1	42*	0	i	-8	54*	28
c1csc(-c2nc3ccccc3[nH]2)c1	13	3	x	7	4	43*
CCCCCCCCCC[N+](C)(C)CC/C=C1/c2ccccc2Sc2ccc(Cl)cc21	x	4	+	x	x	x
COc1cccc(NC=C2C(=O)OC3(CCCCC3)OC2=O)c1	-7	19*	i	-4	-17	8
O=C(c1ccc(-n2cncn2)c([N+](=O)[O-])c1)N1CCN(S(=O)(=O)c2ccccc2F)CC1	x	-2	i	x	x	x
COc1ccc(-n2cnnc2SCC(=O)Nc2cccnc2Cl)cc1	7	0	i	5	1	22
COc1ccc(CNC(=O)CNS(=O)(=O)c2cccs2)cc1	x	-2	i	x	x	x
CCCCNC(=O)[C@H]1C[C@H]1[C@@H](O)[C@H](CO)NC(=O)[C@H](CC(C)C)NC(=O)OC(C)(C)C	x	44*	i	x	x	x
O=C(NCc1ccccc1)/C(=C/c1ccccc1)NC(=O)c1ccco1	x	-3	i	x	x	x
Cc1nnsc1NC(=O)OCc1ccc(C(C)(C)C)cc1	0	-1	i	-4	-2	-10
COc1ccc(Cn2c(/C=C/c3ccccc3)nc3ccccc32)cc1	-6	3	u	-14	-168	-10
COc1ccccc1N1CCN(C(=O)c2coc(=O)c(Br)c2)CC1	0	3	+	9	1	4
CCOc1ccc2nc(N/C(N)=N/C(=S)Nc3cccc(OC)c3)nc(C)c2c1	-1	23*	i	2	0	8
CSc1nc(-c2ccccc2)nn1C(=O)c1ccc(Cl)cc1	84*	1	i	20	68*	17
C1CCN(c2nc(N3CCCCC3)nc(N3CCNCC3)n2)CC1	-2	3	i	3	-8	19
CCOC(=O)C(=O)N(Nc1ccc(C)cc1)c1ccc(C)cc1	11	2	i	50*	34	24
SMILES	Thrombin inh	Fh CTSL1 inh	Rce1 inhib	FXIa inh	KLK5 inh	FXIIa inh 1536
CCC(=O)Nc1cc2c(cc1C(=O)c1ccccc1)OCCO2	-6	-3	i	-4	-5	2
COc1cc(OC)cc(-n2nnnc2SCC(=O)Nc2ccc(C(C)=O)cc2)c1	89*	1	i	0	19	9
O=[N+]([O-])c1ccc(C[n+]2cccc3ccccc32)cc1	-8	2	i	-6	-6	0
O=C1CN(C(=O)COC(=O)c2oc3ccccc3c2COc2ccccc2)c2ccccc2N1	3	0	i	20	-17	47*
CCOC(=O)c1ccc(Oc2cn[nH]c2-c2ccc(OCC(=O)NN)cc2O)cc1	x	-5	i	x	x	x
c1ccc(CSc2ncnc3sccc23)cc1	37	3	i	25	42*	37
CCN(CC)C(=O)CSc1ccccc1N	12	-10	i	3	47*	2
O=C1C(Cl)=C(NCc2cccnc2)C(=O)c2ccccc21	x	27*	i	x	x	x
Brc1ccc(C2=Nn3c(Cn4nnc5ccccc54)nnc3SC2)cc1	-3	-2	i	6	-4	4
COC(=O)c1cccc(NC(=O)NC(=O)c2ccc(Cl)cc2)c1	12	1	i	11	70*	24
COc1ccc(CN(C(=O)c2ccc3c(c2)OCCO3)C(C(=O)NC2CCCCC2)c2ccc3ncccc3c2)cc1 (stereo unspecified)	4	-2	i	-6	150*	0
COc1ccc(N2CCN(C(=O)c3cc(-c4cccs4)nc4ccccc34)CC2)cc1	-9	6	+	-3	-1	8
COc1ccc(CCNC(=O)C2CCC(CNS(=O)(=O)c3ccc(F)cc3)CC2)cc1OC (stereo unspecified)	-8	2	i	-5	-5	0
CC(C)(C)C(=O)COC(=O)CNC(=O)c1ccc(Oc2ccccc2)cc1	5	15	i	1	44*	34
COC(=O)c1c(NC(=O)c2c(-c3ccccc3Cl)noc2C)sc2c1CCC2	2	0	i	-13	-24	41*
[O-]/C(=C(\C(=S)Nc1cccc2ccccc12)[n+]1ccccc1)c1ccc(Cl)s1	-2	1	i	5	-10	13
COc1ccc(Br)cc1C(=O)Nc1cc(C)cc(C)c1	1	1	+	1	-7	17
Cc1ccc(Cn2c(=N)c(C(=O)NCc3ccco3)cc3c(=O)n4ccccc4nc32)cc1	20	1	i	13	41*	19
Cc1cc(C)c(S(=O)(=O)N(C)CC(=O)NCc2ccncc2)c(C)c1	-15	-2	i	-1	-3	4
CCCCCCCCCCC[C@@H](C[C@@H]1OC(=O)[C@H]1CCCCCC)OC(=O)[C@H](CC(C)C)NC=O	x	21*	i	x	x	x
CSc1cc(C)n(-c2ccccc2)c(=S)c1C(C)=O	20	0	i	2	46*	18
Cc1nn(C)cc1CN1CCC(CO)(CCOc2ccccc2)CC1	68*	-5	i	23	x	27
CC1CCC2(CC1)SCC(=O)N2c1ccccc1 (stereo unspecified)	20	-2	i	21	91*	24
Cc1nnc2sc(SCC(=O)N3CCC(C)CC3)nn2c1=O	x	47*	i	x	x	x
O=C(Nc1ccccc1)ON=C1CCCC1	0	1	i	12	1	8
CCN(CC)C(=O)CSc1nnc(-c2ccccn2)n1Cc1ccccc1	-7	-2	i	-3	-3	3
Cc1c(C(=O)N(Cc2ccc(F)cc2)C2CCS(=O)(=O)C2)oc2ccccc12 (stereo unspecified)	x	2	i	x	x	x
